Measurements reported in ChEMBL document CHEMBL5678808, “Human target validation of phosphoinositide 3-kinase (PI3K)β: effects on platelets and insulin sensitivity, using AZD6482 a novel PI3Kβ inhibitor” (J Thromb Haemost, 2012).
pIC50: −log10 of the molar value. The source made the active and inactive calls. The rule behind the calls is not given here.

Legend:
[1] = molecular target: Phosphatidylinositol 4,5-bisphosphate 3-kinase catalytic subunit beta isoform (Homo sapiens, UniProt P42338); experiment: Inhibition of recombinant human PI3Kbeta using PIP2 as substrate preincubated for 20 mins followed by substrate and ATP addition and measured after 20 mins by biotinylated-PIP3 based alphascreen assay
Chain of Phosphatidylinositol 4,5-bisphosphate 3-kinase catalytic subunit beta isoform (P42338 whole entry, canonical isoform): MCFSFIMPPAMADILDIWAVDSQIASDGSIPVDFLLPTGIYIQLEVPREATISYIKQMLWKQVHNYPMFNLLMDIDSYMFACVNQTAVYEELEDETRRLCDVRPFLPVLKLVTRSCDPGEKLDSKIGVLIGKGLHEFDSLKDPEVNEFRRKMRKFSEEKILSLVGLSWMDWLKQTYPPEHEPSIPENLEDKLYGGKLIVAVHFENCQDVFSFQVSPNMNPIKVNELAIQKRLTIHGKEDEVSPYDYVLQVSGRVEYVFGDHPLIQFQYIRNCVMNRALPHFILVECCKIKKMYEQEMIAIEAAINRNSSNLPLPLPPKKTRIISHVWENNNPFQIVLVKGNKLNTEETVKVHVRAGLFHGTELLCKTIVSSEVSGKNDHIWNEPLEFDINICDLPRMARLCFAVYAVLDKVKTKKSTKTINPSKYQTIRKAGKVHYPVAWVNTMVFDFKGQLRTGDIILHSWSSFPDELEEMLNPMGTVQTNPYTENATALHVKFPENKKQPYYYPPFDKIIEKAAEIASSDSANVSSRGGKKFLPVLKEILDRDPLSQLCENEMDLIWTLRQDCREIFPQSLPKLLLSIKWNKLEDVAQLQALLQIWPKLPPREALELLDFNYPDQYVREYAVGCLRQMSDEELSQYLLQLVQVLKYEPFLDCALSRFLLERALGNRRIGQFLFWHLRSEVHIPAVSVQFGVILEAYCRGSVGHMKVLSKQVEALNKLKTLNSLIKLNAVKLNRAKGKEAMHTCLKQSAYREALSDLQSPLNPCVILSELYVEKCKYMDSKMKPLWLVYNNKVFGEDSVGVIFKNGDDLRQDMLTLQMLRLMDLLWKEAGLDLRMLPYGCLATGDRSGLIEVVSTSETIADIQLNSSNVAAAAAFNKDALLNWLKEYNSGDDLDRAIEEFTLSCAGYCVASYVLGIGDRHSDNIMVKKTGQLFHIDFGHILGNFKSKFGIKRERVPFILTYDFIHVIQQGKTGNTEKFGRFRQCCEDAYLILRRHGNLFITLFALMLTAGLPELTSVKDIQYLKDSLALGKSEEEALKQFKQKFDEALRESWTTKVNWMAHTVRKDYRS

[2] = tested on: Rattus norvegicus; experiment: Effect on insulin resistance in iv dosed Sprague-Dawley rat assessed as plasma concentration required to show relative HOMA index of 3; format: functional, organism-based
[3] = molecular target: Phosphatidylinositol 4,5-bisphosphate 3-kinase catalytic subunit alpha isoform (Homo sapiens, UniProt P42336); experiment: Inhibition of recombinant human PI3Kalpha using PIP2 as substrate preincubated for 20 mins followed by substrate and ATP addition and measured after 20 mins by biotinylated-PIP3 based alphascreen assay
Chain of Phosphatidylinositol 4,5-bisphosphate 3-kinase catalytic subunit alpha isoform (P42336 whole entry, canonical isoform): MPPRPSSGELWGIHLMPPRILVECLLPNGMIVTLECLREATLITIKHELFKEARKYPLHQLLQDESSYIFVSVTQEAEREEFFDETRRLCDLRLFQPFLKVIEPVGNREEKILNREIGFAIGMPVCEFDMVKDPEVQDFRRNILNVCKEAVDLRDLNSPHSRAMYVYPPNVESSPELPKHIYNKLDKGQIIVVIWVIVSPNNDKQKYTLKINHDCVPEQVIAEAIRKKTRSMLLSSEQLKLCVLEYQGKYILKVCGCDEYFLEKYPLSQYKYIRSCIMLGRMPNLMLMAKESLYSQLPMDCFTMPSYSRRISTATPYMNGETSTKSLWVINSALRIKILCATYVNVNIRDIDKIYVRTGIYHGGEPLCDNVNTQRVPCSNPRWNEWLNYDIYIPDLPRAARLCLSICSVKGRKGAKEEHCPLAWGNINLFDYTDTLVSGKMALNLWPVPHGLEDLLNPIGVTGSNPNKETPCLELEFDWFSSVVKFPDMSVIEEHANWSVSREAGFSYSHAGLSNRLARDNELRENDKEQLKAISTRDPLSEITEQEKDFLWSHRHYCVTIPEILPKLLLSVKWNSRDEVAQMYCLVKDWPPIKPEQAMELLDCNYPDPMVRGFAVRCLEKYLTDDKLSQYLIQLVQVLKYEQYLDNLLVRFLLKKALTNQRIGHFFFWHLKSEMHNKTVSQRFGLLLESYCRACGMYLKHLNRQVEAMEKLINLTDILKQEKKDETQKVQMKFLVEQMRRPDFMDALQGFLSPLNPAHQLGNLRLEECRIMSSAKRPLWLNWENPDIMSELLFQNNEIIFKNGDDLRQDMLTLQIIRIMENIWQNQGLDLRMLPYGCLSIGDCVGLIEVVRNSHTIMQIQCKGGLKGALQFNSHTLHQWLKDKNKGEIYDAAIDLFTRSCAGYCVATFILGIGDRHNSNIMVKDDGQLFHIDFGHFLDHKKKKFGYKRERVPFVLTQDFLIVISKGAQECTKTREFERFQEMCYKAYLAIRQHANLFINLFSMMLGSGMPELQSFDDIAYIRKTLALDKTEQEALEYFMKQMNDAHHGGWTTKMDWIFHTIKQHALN

[4] = species on record: Homo sapiens; experiment: Inhibition of PI3Kalpha/beta/gamma/delta in human platelet rich plasma assessed as reduction in collagen-induced platelet aggregation at 5 uM preincubated for 10 mins followed by collagen addition and measured after 10 mins by light transmission aggregometry; format: cell-free; conditions: time 20.0 min
In short: (§1)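 Venous blood from healthy human donors, citrate-anticoagulated; undiluted platelet-rich plasma tested in an in-house 96-well plate light transmission aggregometry assay. Agonist concentration-response curves run without and with inhibitor. Values are means, n = 4.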

[5] = species on record: Homo sapiens; experiment: Inhibition of PI3Kalpha/beta/gamma/delta in human platelet rich plasma assessed as reduction in ADP-induced platelet aggregation at 5 uM preincubated for 10 mins followed by ADP addition and measured after 5 mins by light transmission aggregometry; format: cell-free; conditions: time 15.0 min; in short: as §1
[6] = species on record: Homo sapiens; experiment: Inhibition of PI3Kalpha/beta/gamma/delta in human platelet rich plasma assessed as reduction in TRAP-induced platelet aggregation at 5 uM preincubated for 10 mins followed by TRAP addition and measured after 5 mins by light transmission aggregometry; format: cell-free; conditions: time 15.0 min; in short: as §1

Cc1cc(F)ccc1Oc1cccc2c(=O)cc(N3CCOCC3)[nH]c12 gave a pIC50 [1] of 6.80, a Cp [2] of over 40 µM and a pIC50 [3] of 4.64.
CC(=O)Nc1nc(C)c(-c2cnc(Cl)c(NS(C)(=O)=O)c2)s1 showed a pIC50 [1] of 6.96, a Cp [2] of 0.3 µM and a pIC50 [3] of 8.00.
For COC[C@H]1OC(=O)c2coc3c2[C@@]1(C)C1=C(C3=O)[C@@H]2CCC(=O)[C@@]2(C)C[C@H]1OC(C)=O, the inhibition [4] was “Active”, the inhibition [5] was “Active” and the inhibition [6] was “Active”.
For Cc1cc(C(C)Nc2ccccc2C(=O)O)c2nc(N3CCOCC3)cc(=O)n2c1 (stereo not given), the Cp [2] was 30 µM.
